Reference: article PMC7951180 (Nature cell biology, 2020)

Assays:
[1] = target: TRIM63 (Homo sapiens, UniProt Q969Q1); test: Screen of small molecule inhibitors targeting TRIM63; format: biochemical; conditions: library of 2027 bioactive compounds; Ub-DMD (Lys3584) antibody, OD450
Summary of the method: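 The library screen measured DMD poly-ubiquitination by sandwich ELISA, with His6-TUBE capture and Ub-DMD (Lys3584) antibody detection read at OD450. Background-subtracted mean absorbance per compound was normalised to DMSO-treated samples and expressed as log2 fold change.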

[2] = test system: hiPS-SkMCs; test: IF staining / IB of DMD and Ub-DMD; format: cell-based, human; conditions: iPS-SkMCs and iPS-CMs derived from BMD patients; Nifenazone 10 μM, 72 hours
Summary of the method: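 Skeletal muscle cells came from iPSCs reprogrammed from fibroblasts of a healthy donor (GM09503) and four BMD donors (GM04981, GM02298, GM05089, GM04569). iPSCs were kept feeder-free on Matrigel in mTeSR1. For IF, myoblasts on collagen I-coated coverslips grew to confluence, then spent 4 days in myotube medium before 4% paraformaldehyde fixation. IF intensity combined average staining and percentage of positive cells; n=5 independent experiments, two-way ANOVA. Immunoblots were repeated twice.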

[3] = test system: hiPS-SkMCs; test: Immunoprecipitation and immunoblotting in hiPS-SkMCs; format: cell-based, human; conditions: IB; for Ub-DMD in K3584R mutant knockin BMD iPS-SkMCs: GM04981 K3584R
[4] = test system: Dmd C3333Y mice; test: IF staining of DMD and Ub-DMD; format: in vivo, mouse; conditions: Dmd C3333Y mice QUA, AGR mimics 10 mg/kg subQ every three days, Nifenazone 10 mg/kg i.p. daily, n=5
Summary of the method: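 Quadriceps sections from Dmd WT and Dmd C3333Y mice on control or test mimics, vehicle, or daily i.p. drug were immunostained for DMD and Ub-DMD (Lys3584). Intensity was quantified from average staining intensity and percentage of positively stained cells. Mean±SD, n=5 animals/group, one-way ANOVA.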

[5] = test system: Dmd C3333Y mice; test: Forelimb grip strength test of treated Dmd C3333Y mice; format: in vivo, mouse; conditions: AGR mimics 10 mg/kg subQ every three days, Nifenazone 10 mg/kg i.p. daily
[6] = test system: Dmd C3333Y mice; test: Fibrotic area in the heart of treated Dmd C3333Y mice; format: in vivo, mouse; conditions: 4 to 24 weeks of age, AGR mimics 10 mg/kg subQ every three days, Nifenazone 10 mg/kg i.p. daily, n=5
Summary of the method: (§1)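 Male and female Dmd WT and Dmd C3333Y mice were dosed from 4 weeks to 16 or 24 weeks of age. […] Groups were randomised by age and sex. Left ventricular values or cardiac fibrotic area percentage are reported as mean±SD, n=5/group, one-way ANOVA.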

[7] = test system: Dmd C3333Y mice; test: Echocardiography; format: in vivo, mouse; conditions: 4 to 24 weeks of age, AGR mimics 10 mg/kg subQ every three days, Nifenazone 10 mg/kg i.p. daily, n=5
Summary of the method: as §1

[8] = Body weight measurement; format: in vivo, mouse; conditions: Dmd C3333Y mice from 4 weeks of age; AGR mimics 10 mg/kg subQ every three days; Nifenazone 10 mg/kg i.p. daily
Summary of the method: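 Weighed weekly in male Dmd WT (scramble- or vehicle-treated) and Dmd C3333Y mice during dosing from 4 weeks of age, to 16 weeks for the i.p. drug arm. AGR-Scr and AGR-H19 mut served as control mimics. Mean±SD, n=5 mice/group, two-way ANOVA.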

[9] = Blood biochemistry; format: in vivo, mouse; conditions: Dmd C3333Y mice from 4 weeks of age; AGR mimics 10 mg/kg subQ every three days; Nifenazone 10 mg/kg i.p. daily
[10] = test system: mdx mice; test: IF staining of DMD and Ub-DMD in QUA of mdx mice with PPMO23 exon skipping; format: in vivo, mouse; conditions: PPMO23 15 mg/kg i.v. biweekly alone, or with AGR-H19 10 mg/kg s.q. every three days or Nifenazone 10 mg/kg i.p. daily; 4 to 24 weeks of age; n=5
Summary of the method: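 Controls were male C57BL/10J mice on scramble RNA plus vehicle, and mdx mice on scramble. Quadriceps were immunostained for DMD and Ub-DMD, and intensity was scored as average intensity × percentage positive cells. Mean±SD, n=5/condition, one-way ANOVA.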

[11] = test system: indicated genes; test: RT-qPCR of indicated genes and microRNAs; conditions: Dmd C3333Y QUA; 10 mg/kg subQ every three days
[12] = Pharmacokinetics; format: in vivo, mouse; conditions: biotin-labeled, 10 mg/kg single dose, wild type C57BL/6 mice, 3–72 hours; dot-blot, n=5 animals per time point
Summary of the method: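 A single 10 mg/kg dose of biotinylated H19 mimic (i.p. or subQ) or AGR-H19 (subQ) was given to wild type C57BL/6 mice. Muscle, heart, liver, kidney and lung were taken at 3, 12, 24, 48 or 72 h. Small RNA was dot-blotted against a 2-fold standard series of 1 μg–1 pg and detected with streptavidin-HRP. Levels are given as ng/g tissue, with PK parameters from nonlinear regression. n=5/time point.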

[13] = Serum IGF1 and IGF2 concentration; format: in vivo, mouse; conditions: Dmd C3333Y mice; 10 mg/kg subQ every three days
Summary of the method: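 Serum IGF1 and IGF2 were measured in Dmd WT and Dmd C3333Y mice under the treatment arms. AGR mimics were dosed from 4 weeks of age to 16 or 24 weeks. Mean±SD, n=5 mice/group, one-way ANOVA.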

TRIM63, sequence (Q969Q1 whole entry): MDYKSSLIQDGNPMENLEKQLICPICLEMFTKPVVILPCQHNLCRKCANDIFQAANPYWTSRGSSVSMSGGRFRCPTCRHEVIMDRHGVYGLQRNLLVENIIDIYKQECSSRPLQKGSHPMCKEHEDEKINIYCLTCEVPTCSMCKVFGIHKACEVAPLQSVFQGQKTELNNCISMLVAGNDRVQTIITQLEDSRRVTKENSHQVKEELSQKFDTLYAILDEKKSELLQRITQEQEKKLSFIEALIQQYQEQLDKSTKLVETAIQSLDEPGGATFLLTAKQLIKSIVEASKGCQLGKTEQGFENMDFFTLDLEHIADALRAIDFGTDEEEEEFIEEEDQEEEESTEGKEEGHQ

## Cc1c(NC(=O)c2cccnc2)c(=O)n(-c2ccccc2)n1C [Nifenazone]
[1]
  Inhibition of the enzymatic activities of TRIM63 in vitro (screen): effective inhibition
[2]
  Dystrophin protein stability: stabilized dystrophin
  Status of Ub-DMD (Lys3584): attenuated
[3]
  Ub-DMD in K3584R mutant knockin BMD iPS-SkMCs: minimally affected
[3]; vehicle or NIF
  Ub-DMD in hiPS-SkMCs upon NIF treatment: inhibited
[4]
  Dystrophin level in skeletal muscle: restored
  Ub-DMD level in skeletal muscle: decreased
[5]
  Muscle strength: significantly improved
[6]
  Fibrotic area in the heart: reduced
[7]
  Heart function (left ventricular ejection fraction and fraction shortening): improved
[8]
  Body weight: minimally affected
[9]
  Liver or kidney function: minimally affected
[10]
  Dystrophin protein in skeletal muscle of mdx mice: significantly increased
  Ub-DMD (poly-Ub) in skeletal muscle of mdx mice: reduced

## N-terminal-ELTNEIPAELTNEIPA-Linker-5'-[2’-F-C][2’-F-U][2’-F-C][2’-F-U][2’-F-U][2’-F-U][2’-F-G][2’-F-U][2’-F-U][2’-F-U][2’-F-C][2’-F-U][2’-F-G][2’-F-A][2’-F-G][2’-F-C][2’-F-U][2’-F-U][2’-F-U][2’-F-C][2’-F-C][2’-F-U][2’-F-G][2’-F-U][2’-F-C][2’-F-U][2’-F-U][2’-F-U][2’-F-C][2’-F-C]-3' [AGR-H19]
[3]
  Ub-DMD in K3584R mutant knockin BMD iPS-SkMCs: minimally affected
[11]
  Expression status of microRNAs tested: minimal effects
[12]
  Amount in skeletal and cardiac muscles after dosing: substantial amount
[4]
  Dystrophin level in skeletal muscle: elevated
  Ub-DMD level in skeletal muscle: reduced
[5]
  Muscle strength: improved
[6]
  Fibrotic area in the heart: reduced
[7]
  Heart function (left ventricular ejection fraction and fraction shortening): increased
[8]
  Body weight: minimal effects
[9]
  Liver or kidney function: minimal effects
[13]
  Serum IGF1/IGF2: minimal effects
[10]
  Dystrophin protein in skeletal muscle of mdx mice: significantly increased
  Ub-DMD (poly-Ub) in skeletal muscle of mdx mice: reduced

## RXRRBRRXRRBRXB [PPMO23]
[10]
  Dystrophin protein in skeletal muscle of mdx mice: partially restored
  Ub-DMD (poly-Ub) in skeletal muscle of mdx mice: robust
